Experiment [1] concerns the target T1, Alpha-1B adrenergic receptor (Homo sapiens) (UniProt P35368).
T1 sequence (whole entry): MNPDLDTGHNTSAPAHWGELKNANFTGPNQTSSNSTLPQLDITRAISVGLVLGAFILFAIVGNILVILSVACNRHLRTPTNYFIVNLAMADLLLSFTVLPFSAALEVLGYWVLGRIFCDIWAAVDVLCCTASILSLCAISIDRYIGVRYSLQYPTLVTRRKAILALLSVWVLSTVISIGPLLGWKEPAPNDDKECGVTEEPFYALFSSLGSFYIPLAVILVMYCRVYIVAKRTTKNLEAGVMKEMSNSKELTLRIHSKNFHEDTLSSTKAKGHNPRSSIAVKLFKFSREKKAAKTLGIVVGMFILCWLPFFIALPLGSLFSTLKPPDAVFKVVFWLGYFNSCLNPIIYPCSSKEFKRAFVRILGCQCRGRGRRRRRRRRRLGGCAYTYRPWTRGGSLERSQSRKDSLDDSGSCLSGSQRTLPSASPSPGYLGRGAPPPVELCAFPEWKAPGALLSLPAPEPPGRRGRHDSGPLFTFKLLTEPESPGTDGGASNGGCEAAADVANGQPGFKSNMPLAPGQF
Description: The binding affinity was evaluated on cloned human Alpha-1B adrenergic receptor expressed in chinese hamster ovary(CHO) cells by using [3H]prazosin as radioligand. The format is cell-based. In a few lines:
(§1)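 Membranes (30 μg protein) from CHO cells stably expressing each human α1 subtype, in 50 mM Tris-HCl pH 7.4. Incubated with 0.1–0.4 nM [3H]prazosin for 30 min at 25 °C, competitor 1 pM–10 μM. Nonspecific binding with 10 μM phentolamine. Ki by Cheng-Prusoff. 2–3 experiments in triplicate.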

Experiment [2] concerns the target T2, Alpha-1D adrenergic receptor (Homo sapiens) (UniProt P25100).
T2 sequence (whole entry): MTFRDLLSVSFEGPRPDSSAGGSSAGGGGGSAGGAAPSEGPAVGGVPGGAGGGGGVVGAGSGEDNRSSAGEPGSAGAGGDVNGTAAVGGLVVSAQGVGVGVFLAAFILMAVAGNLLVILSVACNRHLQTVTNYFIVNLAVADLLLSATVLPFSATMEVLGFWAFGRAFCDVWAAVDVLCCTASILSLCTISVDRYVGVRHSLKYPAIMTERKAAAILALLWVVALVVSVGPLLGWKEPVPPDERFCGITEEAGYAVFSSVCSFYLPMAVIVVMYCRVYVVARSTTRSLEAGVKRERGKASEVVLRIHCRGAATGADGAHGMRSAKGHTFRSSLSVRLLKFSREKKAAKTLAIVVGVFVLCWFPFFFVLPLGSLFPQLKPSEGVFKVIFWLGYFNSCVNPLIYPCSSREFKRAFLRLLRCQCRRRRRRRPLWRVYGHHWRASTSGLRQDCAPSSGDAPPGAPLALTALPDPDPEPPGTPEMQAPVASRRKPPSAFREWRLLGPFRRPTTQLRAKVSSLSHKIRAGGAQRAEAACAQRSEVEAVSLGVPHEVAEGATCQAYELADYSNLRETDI
Description: The binding affinity was evaluated on cloned human alpha-1D adrenergic receptor expressed in chinese hamster ovary(CHO) cells by using [3H]prazosin as radioligand. Format: cell-based. In a few lines: as §1

The target in experiment [3] is T3, 5-hydroxytryptamine receptor 1A (Homo sapiens) (UniProt P08908).
T3 sequence (whole entry): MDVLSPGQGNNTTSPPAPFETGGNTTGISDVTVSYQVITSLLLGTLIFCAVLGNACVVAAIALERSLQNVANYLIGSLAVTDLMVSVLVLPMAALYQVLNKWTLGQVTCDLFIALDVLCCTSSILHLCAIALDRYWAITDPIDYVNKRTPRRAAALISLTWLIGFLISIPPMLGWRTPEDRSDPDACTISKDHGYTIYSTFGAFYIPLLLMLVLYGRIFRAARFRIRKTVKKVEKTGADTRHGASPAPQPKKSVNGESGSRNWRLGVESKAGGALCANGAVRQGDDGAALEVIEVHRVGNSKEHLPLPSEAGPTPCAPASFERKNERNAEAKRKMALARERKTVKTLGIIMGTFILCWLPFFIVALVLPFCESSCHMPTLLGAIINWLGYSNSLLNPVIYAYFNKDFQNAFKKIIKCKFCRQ
Description: The binding affinity was evaluated on cloned human 5-hydroxytryptamine 1A receptor expressed in HeLa cells by using DPAT as radioligand. The format is cell-based. Put shortly:
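Membranes from HeLa cells stably expressing human 5-HT1A, in 50 mM Tris-HCl pH 7.4, 2.5 mM MgCl2, 10 μM pargyline. Nonspecific binding with 10 μM 5-HT. Filtration. Ki by Cheng-Prusoff. 2–3 experiments in triplicate.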

The target in experiment [4] is T4, Alpha-1A adrenergic receptor (Homo sapiens) (UniProt P35348).
T4 sequence (whole entry): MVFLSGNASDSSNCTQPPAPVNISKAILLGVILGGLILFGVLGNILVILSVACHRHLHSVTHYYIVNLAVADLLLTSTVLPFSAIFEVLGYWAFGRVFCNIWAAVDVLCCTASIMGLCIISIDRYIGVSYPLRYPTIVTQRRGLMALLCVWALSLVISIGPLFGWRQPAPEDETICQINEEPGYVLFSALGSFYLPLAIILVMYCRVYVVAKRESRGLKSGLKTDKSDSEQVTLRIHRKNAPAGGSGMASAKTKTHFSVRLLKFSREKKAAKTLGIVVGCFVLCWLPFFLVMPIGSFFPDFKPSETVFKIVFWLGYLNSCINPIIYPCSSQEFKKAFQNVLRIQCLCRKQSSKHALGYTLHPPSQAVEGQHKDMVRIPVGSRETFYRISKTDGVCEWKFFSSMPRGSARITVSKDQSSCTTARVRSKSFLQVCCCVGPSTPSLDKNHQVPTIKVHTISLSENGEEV
Description: The binding affinity was evaluated on cloned human alpha-1A adrenergic receptor expressed in chinese hamster ovary(CHO) cells by using [3H]prazosin as radioligand. The format is cell-based. In a few lines:
as §1

Experiment [5] has as its target T3, 5-hydroxytryptamine receptor 1A (Homo sapiens). Description: Maximum […] was evaluated as ([35S]GTP binding on cloned human 5-hydroxytryptamine 1A receptor. Format: functional. In a few lines:
(§2)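 HeLa membranes stably expressing human 5-HT1A, in 20 mM HEPES, 3 mM MgSO4, 120 mM NaCl (pH 7.4). Preincubated 20 min at 30 °C with 30 μM GDP and drug (100 μM–0.1 nM), then [35S]GTPγS (150–250 pM) added for a further 30 min at 30 °C. Nonspecific binding with 10 μM GTPγS. Filtration and scintillation counting. Stimulation is % above basal, with maximal 5-HT response = 100%. Emax and pD2 from curve fitting. Triplicate, 2–3 sessions.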

The target in experiment [6] is T4, Alpha-1A adrenergic receptor (Homo sapiens). Description: The binding affinity was evaluated on cloned human Alpha-1A adrenergic receptor expressed in chinese hamster ovary(CHO) cells by using [3H]prazosin as radioligand. Format: cell-based. In a few lines:
as §1

Experiment [7] deals with T3, 5-hydroxytryptamine receptor 1A (Homo sapiens). Description: Agonist efficacy was evaluated as [35S]GTP binding on cloned human 5-hydroxytryptamine 1A receptor. Format: functional. In a few lines:
as §2

The target in experiment [8] is T2, Alpha-1D adrenergic receptor (Homo sapiens). Description: The binding affinity was evaluated on cloned human Alpha-1D adrenergic receptor expressed in chinese hamster ovary(CHO) cells by using [3H]-prazosin as radioligand. The format is cell-based. Put shortly: as §1
In experiment [9] the target is 5-hydroxytryptamine receptor 2A (Rattus norvegicus) (UniProt P14842). Description: The binding affinity was evaluated on 5-hydroxytryptamine 2A receptor expressed in rat cortex by using [3H]ketanserin as radioligand. In a few lines:
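Rat cerebral cortex membranes in Tris-HCl pH 7.4 with 10 μM pargyline and 0.1% ascorbic acid. Incubated 20 min at 37 °C with 0.7–1.3 nM [3H]ketanserin. Nonspecific binding with 2 μM ketanserin. Filtration and scintillation counting. Ki by Cheng-Prusoff. 2–3 experiments in triplicate.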

Experiment [10] deals with Adrenergic receptor alpha-2 (Rattus norvegicus) (UniProt P22086+P19328+P22909). Description: The binding affinity was evaluated on alpha-2 adrenergic receptor expressed in rat cortex by using [3H]rauwolscine as radioligand. Put shortly:
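Male Sprague-Dawley rat cerebral cortex membranes, washed in Tris-HCl pH 7.4 and held in buffer with 10 μM pargiline and 0.1% ascorbic acid. Incubated 30 min at 25 °C with 0.5-1.5 nM [3H]rauwolscine; nonspecific binding with 10 μM phentolamine. Filtration, scintillation counting. Ki from Cheng-Prusoff; 2-3 experiments in triplicate.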

The target of experiment [11] is D(2) dopamine receptor (Rattus norvegicus) (UniProt P61169). Description: The binding affinity was evaluated on Dopamine receptor D2 expressed in rat striatum by using [3H]spiperone as radioligand. The format is tissue-based. Put shortly: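 Rat striatum membranes in Tris-HCl with 10 μM pargyline, 0.1% ascorbic acid, 120 mM NaCl, 5 mM KCl, 2 mM CaCl2, 1 mM MgCl2. Incubated 15 min at 37 °C with 0.2–0.6 nM [3H]spiperone. Nonspecific binding with 1 μM (+)-butaclamol. Ki by Cheng-Prusoff. 2–3 experiments in triplicate.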

In experiment [12] the target is T1, Alpha-1B adrenergic receptor (Homo sapiens). Description: The binding affinity was evaluated on cloned human alpha-1B adrenergic receptor expressed in chinese hamster ovary(CHO) cells by using [3H]prazosin as radioligand. The format is cell-based. In a few lines: as §1
The target of experiment [13] is T3, 5-hydroxytryptamine receptor 1A (Homo sapiens).
For experiment [14] the target is unchanged. The source holds these as a separate data set.
The target in experiment [15] is T5, Alpha-1A adrenergic receptor (Rattus norvegicus) (UniProt P43140).
T5 sequence (whole entry): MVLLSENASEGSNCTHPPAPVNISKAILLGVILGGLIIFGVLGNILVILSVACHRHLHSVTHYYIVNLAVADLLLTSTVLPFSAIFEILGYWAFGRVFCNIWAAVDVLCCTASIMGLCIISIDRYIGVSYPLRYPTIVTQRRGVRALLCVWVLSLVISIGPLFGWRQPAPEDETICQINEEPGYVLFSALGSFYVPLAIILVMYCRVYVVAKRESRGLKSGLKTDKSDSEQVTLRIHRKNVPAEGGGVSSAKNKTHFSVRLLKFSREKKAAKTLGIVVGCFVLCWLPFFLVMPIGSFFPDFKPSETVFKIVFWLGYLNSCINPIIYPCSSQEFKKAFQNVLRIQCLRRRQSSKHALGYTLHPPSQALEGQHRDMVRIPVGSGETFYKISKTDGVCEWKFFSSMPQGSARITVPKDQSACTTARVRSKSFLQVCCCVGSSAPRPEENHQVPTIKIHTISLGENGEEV
Description: Antagonist affinity was expressed as apparent pKb at Alpha-1A adrenergic receptor on isolated rat prostatic vas deferens (alpha1A). Format: functional, tissue-based. Put shortly: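 Rat prostatic vas deferens in Tyrode with 0.1 μM cocaine. Equilibrated 60 min, primed twice with 10 μM noradrenaline, then a control cumulative (–)-noradrenaline curve recorded isometrically. Antagonist equilibrated 30 min before a repeat curve. Apparent pKb = log(DR−1) − log[B], with DR as the ratio of agonist EC50 with/without antagonist. 2–3 antagonist concentrations, each tested four times.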

For experiment [16], the target named is T6, Alpha-1D adrenergic receptor (Rattus norvegicus) (UniProt P23944).
T6 sequence (whole entry): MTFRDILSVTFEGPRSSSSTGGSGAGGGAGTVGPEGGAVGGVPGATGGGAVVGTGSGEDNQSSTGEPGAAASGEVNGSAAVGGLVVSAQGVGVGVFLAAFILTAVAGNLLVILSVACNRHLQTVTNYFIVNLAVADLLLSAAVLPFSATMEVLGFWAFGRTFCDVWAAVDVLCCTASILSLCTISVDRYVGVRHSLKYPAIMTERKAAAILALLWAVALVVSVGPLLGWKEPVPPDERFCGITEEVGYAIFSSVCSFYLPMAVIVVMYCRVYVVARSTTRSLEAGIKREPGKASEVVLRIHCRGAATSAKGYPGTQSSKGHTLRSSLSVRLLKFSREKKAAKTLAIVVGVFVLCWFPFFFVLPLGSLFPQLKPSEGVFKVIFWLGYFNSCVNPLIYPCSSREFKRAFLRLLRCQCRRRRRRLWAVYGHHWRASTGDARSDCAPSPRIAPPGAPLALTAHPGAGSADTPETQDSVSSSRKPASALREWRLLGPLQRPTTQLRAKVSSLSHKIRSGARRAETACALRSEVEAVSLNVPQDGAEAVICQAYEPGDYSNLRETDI
Description: Antagonist affinity was expressed as apparent pKb at Alpha-1D adrenergic receptor on isolated rat thoracic aorta (Alpha-1D). Format: functional, tissue-based. In a few lines:
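Helicoidal strips of rat thoracic aorta at 1 g tension, with 0.1 μM cocaine and 1 μM propranolol. After ≥1 h equilibration, cumulative (–)-noradrenaline curves at 30-min intervals; the third served as control. Antagonist equilibrated 30 min before the fourth curve. Apparent pKb from log(DR−1) − log[B], 2–3 antagonist concentrations, each tested four times.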

Sequence of D(2) dopamine receptor (Rattus norvegicus) (P61169 whole entry): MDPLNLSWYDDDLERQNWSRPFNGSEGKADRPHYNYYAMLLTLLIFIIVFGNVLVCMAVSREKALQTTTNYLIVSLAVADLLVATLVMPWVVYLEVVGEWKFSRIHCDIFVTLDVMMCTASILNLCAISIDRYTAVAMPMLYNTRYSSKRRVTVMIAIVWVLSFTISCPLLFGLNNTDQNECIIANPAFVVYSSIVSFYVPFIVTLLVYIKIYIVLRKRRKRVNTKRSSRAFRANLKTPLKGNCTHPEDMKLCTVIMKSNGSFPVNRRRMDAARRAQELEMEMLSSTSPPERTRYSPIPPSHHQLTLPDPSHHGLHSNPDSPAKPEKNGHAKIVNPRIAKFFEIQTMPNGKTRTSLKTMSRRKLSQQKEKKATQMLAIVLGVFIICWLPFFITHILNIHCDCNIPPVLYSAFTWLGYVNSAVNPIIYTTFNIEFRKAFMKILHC
Sequence of 5-hydroxytryptamine receptor 2A (Rattus norvegicus) (P14842 whole entry): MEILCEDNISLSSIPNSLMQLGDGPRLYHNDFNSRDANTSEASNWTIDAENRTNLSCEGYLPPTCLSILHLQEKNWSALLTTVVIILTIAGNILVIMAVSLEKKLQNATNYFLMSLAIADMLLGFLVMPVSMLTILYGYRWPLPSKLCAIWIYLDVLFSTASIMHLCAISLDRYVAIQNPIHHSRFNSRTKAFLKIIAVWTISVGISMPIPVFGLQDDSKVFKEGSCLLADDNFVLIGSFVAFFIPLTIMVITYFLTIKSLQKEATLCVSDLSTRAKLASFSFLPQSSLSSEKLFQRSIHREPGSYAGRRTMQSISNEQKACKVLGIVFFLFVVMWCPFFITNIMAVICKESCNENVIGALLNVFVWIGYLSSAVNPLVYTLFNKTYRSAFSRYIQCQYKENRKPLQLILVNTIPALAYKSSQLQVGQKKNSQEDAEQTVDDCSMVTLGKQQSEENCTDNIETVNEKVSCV

For `COc1cccc(OC)c1OCCNCC1C(=O)c2ccccc2SC1c1ccccc1` (stereo not given), the pKi in experiment [1] is below 6; in [2], 6.37; in experiment [3], 7.36; in experiment [4], 7.42.

`COc1cccc(OC)c1OCCNCC1=Cc2ccccc2OC1c1ccccc1` (stereo not given) had a Max in experiment [5] of 40%. Moreover, the negative-log Ki (pKi) in experiment [6] is 7.14; in [1], 6.84; in experiment [8], 6.95; in [3], 8.08. Moreover, the pD2 in experiment [7] worked out at 6.44.

`COc1cccc(OC)c1OCCNCC1COc2ccccc2O1` (stereo not given): the negative-log Ki (pKi) in experiment [9] was 6; in experiment [10], 7.83; in [11], 6.91; in [3], 8.68; in [4] it was 9.37.

Consider `COc1cccc(OC)c1OCCNCC1Oc2ccccc2CC1c1ccccc1` (stereo in doubt; 6), for which the pKi in experiment [12] was found to be 6.51; in [2], 6.86; in experiment [3], 6.76; in experiment [4], 6.78.

For the compound `COc1cccc(OC)c1OCCNCC1C(=O)c2ccccc2CC1c1ccccc1` (stereo not given), the pKi in experiment [12] was 6.11; in experiment [9] it was 6.63; in [10], 6.45; in [11] it was below 6; in experiment [2], 6.88; in [3] it was 6.83. For the same compound, the pKi in experiment [4] stood at 8.06.

Take `NCCc1c[nH]c2ccc(C(N)=O)cc12`: the pD2 in experiment [13] came to 8.45.

On to `NCCc1c[nH]c2ccc(O)cc12`, for which the pD2 in experiment [14] was 7.3.

Take `COc1cccc(OC)c1OCCNC[C@H]1Oc2ccccc2O[C@@H]1c1ccccc1`: the pKb in [15] worked out at 8.18; in [16] it was 7.51.

The record behind these values is ChEMBL document CHEMBL1132324, “Structure-activity relationships in 1,4-benzodioxan-related compounds. 6. Role of the dioxane unit on selectivity for alpha(1)-adrenoreceptor subtypes” (J Med Chem, 1999).
